Key:
Format in all cases: functional, cell-based
MDA-MB-231 = test: Antitumor activity against human MDA-MB-231 cells by methylene blue staining method
Summary of the method: (§1)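 Cells grown in RPMI1640 with 10% fetal bovine serum, seeded in 96-well plates and cultured overnight at 37 °C, 5% CO2 before serially diluted samples were added. After 3 days of culture, stained 30 min with 0.05% methylene blue in 10 mM Tris pH 8.5, washed with water, dye extracted with 3% HCl, OD660 read. Independent triplicates; IC50 from means. Cisplatin control included in each assay.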

NCI-H460 = test: Antitumor activity against human NCI-H460 cells by methylene blue staining method; summary of the method: as §1
T47D = test: Antitumor activity against human T47D cells by methylene blue staining method; summary of the method: as §1
PC-3 = test: Antitumor activity against human PC3 cells by methylene blue staining method; summary of the method: as §1
DLD-1 = test: Antitumor activity against human DLD1 cells by methylene blue staining method; summary of the method: as §1
A498 = test: Antitumor activity against human A498 cells by methylene blue staining method; summary of the method: as §1
UO-31 = test: Antitumor activity against human UO31 cells by methylene blue staining method; summary of the method: as §1
HCT-116 = test: Antitumor activity against human HCT116 cells by methylene blue staining method; summary of the method: as §1

| IC50 (MDA-MB-231) [nM] | IC50 (NCI-H460) [nM] | IC50 (T47D) [nM] | IC50 (PC-3) [nM] | IC50 (DLD-1) [nM] | IC50 (A498) [nM] | IC50 (UO-31) [nM] | IC50 (HCT-116) [nM] | Compound |
| --- | --- | --- | --- | --- | --- | --- | --- | --- |
| 6940 | 9980 | – | – | – | – | – | – | CC(=O)O[C@@H]1[C@@H](O[C@H]2C[C@H]3[C@@H]4CCc5cc(O)ccc5[C@H]4CC[C@]3(C)[C@@]2(O)[C@H](C)C(=O)CCC(C)C)OC[C@@H](O)[C@H]1O[C@@H]1OC[C@@H](O)[C@H](O)[C@H]1O |
| 680 | 260 | 710 | 1400 | 1180 | 430 | – | – | COc1ccc(C(=O)O[C@H]2[C@H](O[C@H]3[C@H](OC(C)=O)[C@@H](O[C@H]4C[C@H]5[C@@H]6CCc7cc(O)ccc7[C@H]6CC[C@]5(C)[C@@]4(O)[C@H](C)C(=O)CCC(C)C)OC[C@H]3O)OC[C@@H](O)[C@@H]2O)cc1 |
| 850 | 2590 | 2810 | 680 | 1720 | 300 | 56 | 2900 | COc1ccc(C(=O)O[C@H]2[C@H](O[C@H]3[C@H](OC(C)=O)[C@@H](O[C@H]4C[C@H]5[C@@H]6CCc7cc(O)ccc7[C@H]6CC[C@]5(C)[C@@]4(O)[C@H](C)C(=O)CCC(C)C)OC[C@H]3F)OC[C@@H](O)[C@@H]2O)cc1 |
| 18200 | 5750 | – | – | – | – | – | – | COc1ccc(C(=O)O[C@@H]2CCO[C@H]2O[C@H]2[C@H](OC(C)=O)[C@@H](O[C@H]3C[C@H]4[C@@H]5CCc6cc(O)ccc6[C@H]5CC[C@]4(C)[C@@]3(O)[C@H](C)C(=O)CCC(C)C)OC[C@H]2O)cc1 |
| 10900 | 13700 | – | – | – | – | – | – | COc1ccc(C(=O)O[C@H]2[C@H](O[C@@H]3CCO[C@H](O[C@H]4C[C@H]5[C@@H]6CCc7cc(O)ccc7[C@H]6CC[C@]5(C)[C@@]4(O)[C@H](C)C(=O)CCC(C)C)[C@H]3OC(C)=O)OC[C@@H](O)[C@@H]2O)cc1 |
| 100 | 3.7 | 27 | 200 | 100 | 35 | 100 | 37 | COc1cccc2c1C(=O)c1c(O)c3c(c(O)c1C2=O)C[C@@](O)(C(=O)CO)C[C@@H]3O[C@H]1C[C@H](N)[C@H](O)[C@H](C)O1 [DOXORUBICIN] |

From ChEMBL document CHEMBL1149681, “OSW-1 analogues: modification of the carbohydrate moiety” (Bioorg Med Chem Lett, 2007)
